Data set [1] in a line: Half life in dog. The data set is classed as ADME, organism-based, Canis lupus familiaris. The conditions noted are these: in vivo.
A short description of data set [2]: Oral bioavailability in rat. In kind it is ADME, organism-based. The conditions noted are these: in vivo.
Data set [3] concerns the target T1, Substance-P receptor (Homo sapiens, UniProt P25103). The data set is described as follows: Antagonist activity at human recombinant NK1 receptor expressed in CHO cells assessed as remaining substance P level at 100 nM after 30 mins by [H3]-inositol phosphate release assay. In kind it is functional, cell-based. A digest of the protocol:
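CHO cells with recombinant human NK1 receptor, 2.5 × 10⁴ per well, plated overnight, then prelabelled overnight at 37 °C with [3H]-myo-inositol (10–25 Ci/mmol) in inositol-free medium with 0.02% BSA. LiCl 10 mM in HEPES-buffered inositol-free DMEM, 15 min. Antagonist at 100 nM or DMSO for 30 min, then substance P for 30 min. Stopped with formic acid. [3H]-inositol phosphate captured on yttrium silicate SPA beads, 2 h. Reported as % substance P response remaining.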

Data set [4] can be described thus: Metabolic stability in rhesus monkey microsomes assessed as compound remaining after 60 mins. The data set is classed as ADME, Macaca mulatta, Microsome. The conditions noted are these: read-out: Stability. A digest of the protocol:
(§1)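 Compound incubated 60 min with liver microsomes from human, dog, rat or rhesus; % parent remaining measured.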

Data set [5] in a line: Metabolic stability in dog microsomes assessed as compound remaining after 60 mins. In kind it is ADME, Canis lupus familiaris, Microsome. The conditions noted are these: read-out: Stability. A digest of the protocol:
as §1

Data set [6] addresses T1, Substance-P receptor. The data set is described as follows: Displacement of [125I]substance P from human NK1 receptor expressed in CHO cells in presence of 50% rat serum. The data set is classed as cell-based. Put shortly: (§2)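 Radioligand binding: [125I]substance P displaced from human NK1 receptor expressed in CHO cells; IC50 determined. Also run with 50% serum added (human, dog, rhesus, rat or gerbil) to measure the serum shift.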

A short description of data set [7]: Binding affinity to calcium channel. A digest of the protocol: (§3)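 Ion channel binding assay; IC50 values calculated for sodium channel and for calcium channel (Dlz site).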
For data set [8], the system named is Meriones unguiculatus. The experiment in a line: Inhibition of GR-73632-induced foot tapping in Mongolian gerbil at 3 mg/kg after 24 hrs. In kind it is functional. Put shortly: (§4)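 Gerbils given antagonist at the dose and pretreatment time shown (1 mg/kg at 1 h, 3 mg/kg at 24 h); foot tapping then induced with the NK1 agonist GR73632. Read-out is % inhibition of tapping; ED50 or ID50 from dose–response.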

The nature of data set [9]: Binding affinity to potassium channel IKr.
The nature of data set [10]: Binding affinity to sodium channel. A digest of the protocol: as §3
A short description of data set [11]: Ratio of drug level in brain to plasma in Mongolian gerbil. The data set is classed as ADME, Meriones unguiculatus. The conditions noted are these: read-out: BPR.
Data set [12] is described as follows: Volume of distribution in rat. The data set is classed as ADME, organism-based. The conditions noted are these: in vivo.
Data set [13] concerns the target T2, PXR (nuclear receptor subfamily 1 group I member 2) (Homo sapiens, UniProt O75469).
T2 sequence (O75469 whole entry): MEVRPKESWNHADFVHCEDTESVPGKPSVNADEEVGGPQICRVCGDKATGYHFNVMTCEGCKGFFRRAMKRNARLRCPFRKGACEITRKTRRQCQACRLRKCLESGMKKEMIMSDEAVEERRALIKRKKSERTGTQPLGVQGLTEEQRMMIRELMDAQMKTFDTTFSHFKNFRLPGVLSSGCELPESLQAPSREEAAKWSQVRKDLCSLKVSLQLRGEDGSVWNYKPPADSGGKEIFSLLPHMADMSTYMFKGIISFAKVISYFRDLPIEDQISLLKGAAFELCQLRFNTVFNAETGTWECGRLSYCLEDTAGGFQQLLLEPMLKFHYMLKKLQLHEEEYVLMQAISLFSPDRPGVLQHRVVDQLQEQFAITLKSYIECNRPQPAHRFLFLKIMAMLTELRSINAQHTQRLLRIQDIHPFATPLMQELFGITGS
The experiment in a line: Inhibition of human PXR induction at 10 uM. Put shortly:
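Human PXR induction measured at 10 µM compound, expressed as % of maximal induction.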

The nature of data set [14]: Metabolic stability in human microsomes assessed as compound remaining after 60 mins. The conditions noted are these: read-out: Stability. In kind it is ADME, Microsome. A digest of the protocol:
as §1

For data set [15], the target named is Cytochrome P450 2C9 (Homo sapiens, UniProt P11712). The data set is described as follows: Inhibition of CYP2C9. The data set is classed as ADME.
Sequence of Cytochrome P450 2C9 (P11712 whole entry): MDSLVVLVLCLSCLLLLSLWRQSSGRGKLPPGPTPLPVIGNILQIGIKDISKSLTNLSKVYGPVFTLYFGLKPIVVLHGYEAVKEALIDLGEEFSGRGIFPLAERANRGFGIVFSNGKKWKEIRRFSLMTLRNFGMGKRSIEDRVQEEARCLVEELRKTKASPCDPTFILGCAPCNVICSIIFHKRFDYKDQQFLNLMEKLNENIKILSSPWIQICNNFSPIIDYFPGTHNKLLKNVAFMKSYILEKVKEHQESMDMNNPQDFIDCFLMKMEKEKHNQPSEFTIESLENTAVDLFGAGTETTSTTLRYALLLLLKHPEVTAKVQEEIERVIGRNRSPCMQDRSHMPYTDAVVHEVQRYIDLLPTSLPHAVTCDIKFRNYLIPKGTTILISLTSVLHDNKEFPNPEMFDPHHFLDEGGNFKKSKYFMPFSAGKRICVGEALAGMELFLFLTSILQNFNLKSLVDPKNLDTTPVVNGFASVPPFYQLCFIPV
Data set [16] is described as follows: Plasma clearance in dog. In kind it is ADME, organism-based, Canis lupus familiaris.
The target in data set [17] is Cytochrome P450 3A4 (Homo sapiens, UniProt P08684). The experiment in a line: Inhibition of CYP3A4. The data set is classed as ADME.
Sequence of Cytochrome P450 3A4 (P08684 whole entry): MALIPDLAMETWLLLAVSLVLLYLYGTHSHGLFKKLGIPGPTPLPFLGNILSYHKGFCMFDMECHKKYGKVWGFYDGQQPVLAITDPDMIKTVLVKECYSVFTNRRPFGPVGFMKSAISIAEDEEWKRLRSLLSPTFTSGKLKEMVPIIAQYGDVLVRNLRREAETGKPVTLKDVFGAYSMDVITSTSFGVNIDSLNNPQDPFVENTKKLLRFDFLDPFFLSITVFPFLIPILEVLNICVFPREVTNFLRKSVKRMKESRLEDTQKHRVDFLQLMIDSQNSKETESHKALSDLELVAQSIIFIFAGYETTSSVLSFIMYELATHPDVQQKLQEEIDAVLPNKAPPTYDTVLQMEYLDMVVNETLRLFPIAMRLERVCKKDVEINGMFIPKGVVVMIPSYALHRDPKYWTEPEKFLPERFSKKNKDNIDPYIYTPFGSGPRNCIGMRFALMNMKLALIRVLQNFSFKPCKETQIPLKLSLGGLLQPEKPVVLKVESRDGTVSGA
Data set [18] deals with T3, Nuclear receptor subfamily 1 group I member 2 (Homo sapiens, UniProt O75469).
T3 sequence (O75469 whole entry): T2 sequence (O75469 whole entry)
The experiment in a line: Inhibition of human PXR induction.

Data set [19] concerns the target T1, Substance-P receptor. The experiment in a line: Displacement of [125I]substance P from human NK1 receptor expressed in CHO cells. The data set is classed as cell-based. Put shortly: as §2
Data set [20] can be described thus: Half life in rat. The conditions noted are these: in vivo. In kind it is ADME, organism-based.
The target of data set [21] is T1, Substance-P receptor. The experiment in a line: Displacement of [125I]substance P from human NK1 receptor expressed in CHO cells in presence of 50% human serum. The data set is classed as cell-based. Put shortly: as §2
Data set [22] has as its target T1, Substance-P receptor. The data set is described as follows: Displacement of [125I]substance P from human NK1 receptor expressed in CHO cells in presence of 50% dog serum. The data set is classed as cell-based. Put shortly:
as §2

Data set [23] can be described thus: Mean residence time in rat. The data set is classed as ADME, organism-based. The conditions noted are these: in vivo.
Data set [24] can be described thus: Plasma clearance in rat. In kind it is ADME, organism-based.
Data set [25] in a line: Metabolic stability in rat microsomes assessed as compound remaining after 60 mins. The conditions noted are these: read-out: Stability. The data set is classed as ADME, Microsome. Put shortly: as §1
For data set [26], the species on record is Meriones unguiculatus. The data set is described as follows: Inhibition of GR-73632-induced foot tapping in Mongolian gerbil after 24 hrs. In kind it is functional. Put shortly:
as §4

The species named for data set [27] is Meriones unguiculatus. The experiment in a line: Inhibition of GR-73632-induced foot tapping in Mongolian gerbil after 1 hr. The conditions noted are these: read-out: ID50 (the source's name). In kind it is functional. Put shortly:
as §4

The target in data set [28] is T1, Substance-P receptor. The data set is described as follows: Displacement of [125I]substance P from human NK1 receptor expressed in CHO cells in presence of 50% mongolian gerbil serum. The data set is classed as cell-based. A digest of the protocol:
as §2

For data set [29], the target named is T1, Substance-P receptor. The data set is described as follows: Displacement of [125I]substance P from human NK1 receptor expressed in CHO cells in presence of 50% rhesus monkey serum. In kind it is cell-based. A digest of the protocol:
as §2

The target in data set [30] is Cytochrome P450 2D6 (Homo sapiens, UniProt P10635). The data set is described as follows: Inhibition of CYP2D6. The data set is classed as ADME.
Sequence of Cytochrome P450 2D6 (P10635 whole entry): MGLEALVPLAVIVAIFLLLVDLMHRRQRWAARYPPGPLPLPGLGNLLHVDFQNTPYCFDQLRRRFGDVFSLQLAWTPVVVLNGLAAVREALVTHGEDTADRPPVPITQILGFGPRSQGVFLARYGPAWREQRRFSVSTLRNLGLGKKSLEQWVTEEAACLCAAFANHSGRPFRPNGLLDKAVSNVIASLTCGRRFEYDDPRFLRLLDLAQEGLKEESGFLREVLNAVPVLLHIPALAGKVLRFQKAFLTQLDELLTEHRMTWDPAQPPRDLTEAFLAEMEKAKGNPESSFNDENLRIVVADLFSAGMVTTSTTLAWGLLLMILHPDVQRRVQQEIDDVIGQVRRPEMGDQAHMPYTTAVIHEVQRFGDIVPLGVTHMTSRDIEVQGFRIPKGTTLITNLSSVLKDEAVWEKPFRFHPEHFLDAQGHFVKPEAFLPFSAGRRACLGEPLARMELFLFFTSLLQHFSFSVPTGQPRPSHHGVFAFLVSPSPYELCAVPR
The test system of data set [31] is Meriones unguiculatus. The experiment in a line: Inhibition of GR-73632-induced foot tapping in Mongolian gerbil at 1 mg/kg after 1 hr. The data set is classed as functional. A digest of the protocol: as §4

T1 sequence (P25103 whole entry): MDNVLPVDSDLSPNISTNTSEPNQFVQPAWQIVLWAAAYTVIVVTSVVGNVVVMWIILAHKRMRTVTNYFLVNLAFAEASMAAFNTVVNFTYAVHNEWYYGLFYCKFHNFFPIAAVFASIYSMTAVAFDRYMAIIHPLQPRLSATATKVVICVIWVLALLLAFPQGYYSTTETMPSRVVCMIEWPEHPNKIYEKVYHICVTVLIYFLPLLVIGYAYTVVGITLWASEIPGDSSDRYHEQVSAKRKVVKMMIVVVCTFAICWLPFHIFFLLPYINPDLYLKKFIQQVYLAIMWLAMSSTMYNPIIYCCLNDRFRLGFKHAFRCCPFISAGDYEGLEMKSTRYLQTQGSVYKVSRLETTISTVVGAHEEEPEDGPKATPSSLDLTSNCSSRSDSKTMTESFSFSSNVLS

Consider `C[C@@H](O[C@H]1CN2C(=O)[C@H]3C[C@@](C)(O)C[C@H]3[C@H]2[C@@H]1c1ccc(F)cc1)c1cc(C(F)(F)F)cc(C(F)(F)F)c1`, for which the half-life in [1] was 2.42 days; in data set [20] it was 876 min. This compound also came in with a bioavailability in data set [2] of 88.8%. Also, the Activity in data set [3] amounted to 3%. Besides, the remaining at 1 h in [4] stood at 99%; in data set [5], 90%; in data set [14] it was 96%; in [25] it was 96%. In addition, the IC50 is 0.4 nM in [6]; above 10 µM in data set [7]; 2470 nM in data set [9]; above 10 µM in data set [10]; 43.1 µM in data set [15]; 22.7 µM in data set [17]. The IC50 in [18] worked out at 8.4 µM; in data set [19], 0.061 nM; in [21], 0.7 nM; in data set [22], 1.5 nM; in data set [28], 1.9 nM; in data set [29], 0.4 nM. In addition, half-maximal inhibition in data set [30] (IC50) required 17.4 µM. In data set [8], this compound had an inhibition in vivo at 3 mg/kg of 100%. Besides, the Kp in [11] stood at 0.5. This compound had a Vd in [12] of 4.03 L/kg. In data set [13], the Emax at 10 µM is 37%. Also, the clearance in [16] was determined as 0.5 mL/min/kg; in data set [24] it was 3.24 mL/min/kg. For the same compound, the MRT in data set [23] came to 4.67 h. Also, the ED50 in data set [26] (read-out: ED50), in data set [26] (read-out: ID50 (the source's name)) and in data set [27] was 0.02 mg/kg throughout.
Turning to `C[C@@H](O[C@H]1CN2C(=O)[C@H]3C[C@@H](O)C[C@H]3[C@H]2[C@@H]1c1ccc(F)cc1)c1cc(C(F)(F)F)cc(C(F)(F)F)c1`, in data set [3], the Activity worked out at 3%. The inhibition in vivo at 3 mg/kg in data set [8] came to 100%. The Emax at 10 µM in [13] worked out at 65%. Further, the IC50 in [18] is 4.5 µM; in data set [19], 0.06 nM; in data set [21], 0.77 nM. For the same compound, in [31], 1 mg/kg produced 100% inhibition in vivo.
Turning to `C[C@@H](O[C@H]1CN2C(=O)C3CN(C4=CC(=O)CC4)CC3[C@H]2[C@@H]1c1ccc(F)cc1)c1cc(C(F)(F)F)cc(C(F)(F)F)c1` (stereo in doubt; 18b) [FIRST ELUDED ISOMER], the IC50 in [7] is 4.81 µM; in data set [9] it was 730 nM; in data set [19], 0.09 nM; in data set [21], 1 nM. At 1 mg/kg the inhibition in vivo in [31] was 92%.

Source of the values: ChEMBL document CHEMBL1255526, “Fused tricyclic pyrrolizinones that exhibit pseudo-irreversible blockade of the NK1 receptor” (Bioorg Med Chem Lett, 2010).
